{"data": "Measured values gathered from unrelated publications", "target": "Casein kinase I isoform alpha (CSNK1A1, Homo sapiens, UniProt P48729)", "Residues used in one study (P48729 1-304)": "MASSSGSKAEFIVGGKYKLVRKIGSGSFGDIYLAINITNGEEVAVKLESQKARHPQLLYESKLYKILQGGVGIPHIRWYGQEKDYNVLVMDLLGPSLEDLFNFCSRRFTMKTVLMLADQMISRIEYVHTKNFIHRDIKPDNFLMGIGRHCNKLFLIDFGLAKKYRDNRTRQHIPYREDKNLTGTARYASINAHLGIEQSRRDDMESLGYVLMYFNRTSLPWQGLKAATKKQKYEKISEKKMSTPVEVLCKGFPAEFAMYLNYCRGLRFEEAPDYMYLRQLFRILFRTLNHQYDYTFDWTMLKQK", "note": "Compare with care: the assays were run in different laboratories."}
{"SMILES": "C[C@H]1CC[C@H](n2c3cnccc3c3cnc(Nc4ccc5c(n4)CCN(C(=O)CO)C5)nc32)CC1", "read-out": "cell-free assay", "concentration": "1 µM", "measurement": "remaining signal", "result": "94%"}
{"SMILES": "CC#CC(=O)N1CCC[C@H]1c1nc(-c2ccc(C(=O)Nc3ccccn3)cc2)c2c(N)nccn12", "read-out": "enzyme activity", "mode": "inhibitor", "concentration": "1 µM", "measurement": "inhibition", "result": "21%"}
{"SMILES": "c1cc(-c2cnn3cc(-c4ccc(OCCN5CCCCC5)cc4)cnc23)ccn1", "read-out": "binding", "method": "SPR", "measurement": "kon", "result": "2.49e+09 M⁻¹ s⁻¹"}
{"SMILES": "COc1ccc2oc(-c3ccc4nc(N)oc4c3)c/c(=N\\c3ccccc3NC(=O)CCN)c2c1", "read-out": "binding", "concentration": "1 µM", "measurement": "remaining binding", "result": "102%"}
{"SMILES": "CCCCC(=O)Nc1ccc(-c2ccc3ncn(CCC)c(=O)c3c2)cn1", "read-out": "binding", "method": "competition with immobilised ligand", "concentration": "0.5 µM", "measurement": "remaining binding", "result": "89%"}
{"SMILES": "CC(C)S(=O)(=O)c1ccc2nccc(Nc3ccc4sc(C5CCCC5)nc4c3)c2c1", "read-out": "enzyme activity", "mode": "inhibitor", "concentration": "1 µM", "measurement": "activity vs control", "result": "103%"}
{"SMILES": "C1=C/COCc2cc(ccc2OCCN2CCCC2)Nc2nccc(n2)-c2cccc(c2)COC/1", "read-out": "binding", "concentration": "0.1 µM", "measurement": "remaining binding", "result": "85%"}
{"SMILES": "Cc1cc(O)c(-c2ccc([C@@H](C)CN(C)C)cc2)c2c1[nH]c(=O)c1sccc12", "read-out": "enzyme activity", "mode": "inhibitor", "concentration": "0.1 µM", "measurement": "inhibition", "result": "6.33%"}
{"SMILES": "COc1ccc2[nH]c3c4[nH]c5ccc(OC)cc5c4c4c(c3c2c1)C(=O)NC4=O", "read-out": "binding", "concentration": "1 µM", "measurement": "remaining binding", "result": "62%"}
{"SMILES": "c1cc(Nc2cc(C3CC3)n[nH]2)nc(Nc2ccc3nc[nH]c3c2)n1", "read-out": "binding", "method": "SPR", "measurement": "kon", "result": "5.43e+08 M⁻¹ s⁻¹"}
{"SMILES": "CO[C@@H]1[C@H](N(C)C(=O)c2ccccc2)C[C@H]2O[C@]1(C)n1c3ccccc3c3c4c(c5c6ccccc6n2c5c31)C(=O)NC4", "read-out": "enzyme activity", "mode": "inhibitor", "concentration": "1 µM", "measurement": "inhibition", "result": "33%"}
